Key:
[1] = biological target: Epidermal growth factor receptor (Homo sapiens, UniProt P00533); assay: Inhibition of recombinant human wild type GST-tagged EGFR cytoplasmic domain (668 to 1210 residues) expressed in baculovirus using tyr4 peptide as substrate after 1 hr by FRET-based Z'-Lyte assay
[2] = Cmax in Sprague-Dawley rat at 25 mg/kg administered via oral gavage measured up to 72 hrs by LC/MS analysis; format: ADME, organism-based; parameters: dose 25 mg/kg, route oral; details: in vivo
Summary of the method: (§1)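 Male Sprague-Dawley rats, 4–6 weeks old, acclimatised 1 week, were dosed iv at 5 mg/kg or by oral gavage at 25 mg/kg. Vehicle was 2% DMSO, 4% EtOH, 4% castor oil, 90% H2O. Blood was drawn by orbital sinus puncture from 2 min to 72 h into heparinized tubes. Plasma was assayed by LC/MS with propranolol as internal standard. Three animals per group.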

[3] = Half life in Sprague-Dawley rat at 25 mg/kg administered via oral gavage measured up to 72 hrs by LC/MS analysis; format: ADME, organism-based; details: in vivo; summary of the method: as §1
[4] = biological target: Receptor-type tyrosine-protein kinase FLT3 (Homo sapiens, UniProt P36888); assay: Inhibition of recombinant human His-tagged FLT3 (564 to 958 residues) expressed in baculovirus using poly (Glu,Tyr) as substrate after 2 hrs by PK-Light ATP assay
[5] = biological target: Tyrosine-protein kinase Lyn (Homo sapiens) (UniProt P07948); assay: Inhibition of recombinant human LYN-B expressed in bacterial expression system at 100 nM by KINOMEscan assay relative to control
Homo sapiens [6] = species: Homo sapiens; assay: Selectivity ratio of IC50 for recombinant cytoplasmic human His-tagged KIT expressed in baculovirus to IC50 for recombinant human His-tagged CSF1R cytoplasmic domain (538 to 910 residues) expressed in baculovirus
RAW264.7 = assay: Antimigratory activity against mouse RAW264.7 cells assessed as inhibition of human LNCaP-MDV-CM mediated macrophage migration at 0.625 uM after 24 hrs by crystal violet staining based transwell assay relative to control; format: functional; details: RAW264.7, 24 h
Summary of the method: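 RAW264.7 cells, (2−4) × 10^5, were placed serum-free in the upper insert of a transwell. The lower chamber held conditioned medium from LNCaP cells grown 48 h in 10% FBS RPMI 1640 with 10 μM MDV3100 or DMSO. Compound at 0.625–5.0 μM was added to the top chamber for 24 h at 37 °C. Migrated cells were fixed in methanol, stained with 0.25% crystal violet and counted in six random fields at 200×. Three independent experiments.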

[7] = biological target: Fibroblast growth factor receptor 3 (Homo sapiens, UniProt P22607); assay: Inhibition of cytoplasmic recombinant human His-tagged FGFR3 (399 to 806 residues) expressed in baculovirus using tyr4 peptide as substrate after 1 hr by FRET-based Z'-Lyte assay
Rattus norvegicus = assay: AUC (0 to infinity) in Sprague-Dawley rat at 25 mg/kg administered via oral gavage measured up to 72 hrs by LC/MS analysis; format: ADME, organism-based; parameters: dose 25 mg/kg, route oral, time infinity; details: in vivo; summary of the method: as §1
[8] = biological target: Macrophage colony-stimulating factor 1 receptor (Homo sapiens, UniProt P07333); assay: Inhibition of recombinant human His-tagged CSF1R cytoplasmic domain (538 to 910 residues) expressed in baculovirus using tyr4 peptide as substrate after 1 hr by FRET-based Z'-Lyte assay
Summary of the method: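 Z′-Lyte FRET assay with CSF1R or EGFR and 2 μM Tyr4 peptide substrate in 1× kinase buffer. ATP was supplied as a 100 μM solution, a stock and not the final concentration. Compounds were 3-fold serially diluted in DMSO. Reaction ran 1 h at room temperature, followed by 1 h development and a stop reagent. Phospho-peptide, no-ATP and DMSO controls were included. IC50 by curve fitting; mean of at least three independent experiments.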

Homo sapiens [9] = species: Homo sapiens; assay: Selectivity ratio of IC50 for recombinant human His-tagged FLT3 (564 to 958 residues) expressed in baculovirus to IC50 for recombinant human His-tagged CSF1R cytoplasmic domain (538 to 910 residues) expressed in baculovirus
[10] = biological target: T1, Macrophage colony-stimulating factor 1 receptor (Mus musculus) (UniProt P09581); assay: Inhibition of CSF1R in mouse RAW264.7 cells assessed as suppression of AKT phosphorylation preincubated for 6 hrs followed by CSF1 stimulation for 20 mins by Western blot analysis; format: cell-based
T1 sequence (whole entry): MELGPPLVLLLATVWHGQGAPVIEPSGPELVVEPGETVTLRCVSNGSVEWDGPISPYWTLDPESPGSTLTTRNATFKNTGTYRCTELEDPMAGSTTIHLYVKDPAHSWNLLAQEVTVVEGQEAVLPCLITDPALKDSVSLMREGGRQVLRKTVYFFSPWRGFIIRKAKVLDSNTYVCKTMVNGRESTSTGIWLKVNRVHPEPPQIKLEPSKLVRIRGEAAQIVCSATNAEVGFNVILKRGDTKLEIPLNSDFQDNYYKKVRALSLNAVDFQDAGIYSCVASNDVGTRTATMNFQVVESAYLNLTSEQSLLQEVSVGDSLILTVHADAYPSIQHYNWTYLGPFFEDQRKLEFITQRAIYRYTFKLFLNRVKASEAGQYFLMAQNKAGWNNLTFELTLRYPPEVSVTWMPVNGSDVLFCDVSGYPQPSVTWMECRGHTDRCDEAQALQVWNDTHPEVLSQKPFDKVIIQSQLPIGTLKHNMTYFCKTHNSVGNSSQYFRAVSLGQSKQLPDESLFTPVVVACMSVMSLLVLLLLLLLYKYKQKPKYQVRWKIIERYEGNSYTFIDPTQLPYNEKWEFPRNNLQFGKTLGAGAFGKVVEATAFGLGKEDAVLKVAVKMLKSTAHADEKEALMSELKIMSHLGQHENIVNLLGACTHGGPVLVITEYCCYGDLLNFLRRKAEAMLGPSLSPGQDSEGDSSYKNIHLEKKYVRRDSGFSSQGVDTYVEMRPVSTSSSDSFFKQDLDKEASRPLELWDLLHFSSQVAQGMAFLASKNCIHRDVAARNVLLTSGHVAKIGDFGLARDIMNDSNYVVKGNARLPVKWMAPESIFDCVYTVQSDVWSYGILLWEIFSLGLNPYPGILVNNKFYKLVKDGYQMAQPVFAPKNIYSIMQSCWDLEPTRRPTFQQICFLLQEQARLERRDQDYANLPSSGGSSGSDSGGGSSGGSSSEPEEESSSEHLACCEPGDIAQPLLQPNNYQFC
Summary of the method: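 RAW264.7 cells were seeded, incubated overnight and treated 6 h with graded compound concentrations, then stimulated 20 min with CSF-1 (50 ng/mL). Lysates were run on 8−12% SDS-PAGE and immunoblotted for p-CSF1R (Tyr723), CSF1R, p-AKT, AKT and GAPDH. Bands were quantified and normalized to GAPDH. Mean ± SEM of at least three experiments.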

Receptor-type tyrosine-protein kinase FLT3, sequence (P36888 whole entry, the tested form may be a part): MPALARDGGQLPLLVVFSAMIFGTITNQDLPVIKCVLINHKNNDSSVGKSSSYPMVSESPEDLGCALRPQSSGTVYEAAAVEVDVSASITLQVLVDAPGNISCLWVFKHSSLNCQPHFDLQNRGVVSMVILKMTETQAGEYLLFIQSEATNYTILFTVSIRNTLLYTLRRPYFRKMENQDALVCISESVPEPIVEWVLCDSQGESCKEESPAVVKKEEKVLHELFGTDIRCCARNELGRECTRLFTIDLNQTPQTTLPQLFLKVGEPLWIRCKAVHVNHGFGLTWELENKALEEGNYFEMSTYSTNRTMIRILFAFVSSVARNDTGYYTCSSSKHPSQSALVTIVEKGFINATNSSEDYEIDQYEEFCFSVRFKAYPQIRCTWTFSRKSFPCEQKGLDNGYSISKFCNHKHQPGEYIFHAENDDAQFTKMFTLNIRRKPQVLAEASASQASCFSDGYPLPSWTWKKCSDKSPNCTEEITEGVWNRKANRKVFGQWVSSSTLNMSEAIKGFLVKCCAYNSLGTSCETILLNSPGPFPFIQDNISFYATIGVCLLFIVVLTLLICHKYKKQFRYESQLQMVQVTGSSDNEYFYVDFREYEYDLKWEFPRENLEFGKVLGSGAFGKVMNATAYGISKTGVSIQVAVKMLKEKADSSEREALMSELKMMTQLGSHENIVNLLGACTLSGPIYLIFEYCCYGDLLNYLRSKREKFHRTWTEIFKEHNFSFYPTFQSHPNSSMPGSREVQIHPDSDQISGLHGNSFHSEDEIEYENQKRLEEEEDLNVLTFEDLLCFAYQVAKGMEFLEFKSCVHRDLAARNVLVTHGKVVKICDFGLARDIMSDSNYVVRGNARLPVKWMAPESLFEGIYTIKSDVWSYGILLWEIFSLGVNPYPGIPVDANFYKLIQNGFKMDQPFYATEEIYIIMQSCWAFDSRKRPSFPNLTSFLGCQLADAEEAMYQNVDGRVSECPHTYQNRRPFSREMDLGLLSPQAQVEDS
Epidermal growth factor receptor, sequence (P00533 whole entry, the tested form may be a part): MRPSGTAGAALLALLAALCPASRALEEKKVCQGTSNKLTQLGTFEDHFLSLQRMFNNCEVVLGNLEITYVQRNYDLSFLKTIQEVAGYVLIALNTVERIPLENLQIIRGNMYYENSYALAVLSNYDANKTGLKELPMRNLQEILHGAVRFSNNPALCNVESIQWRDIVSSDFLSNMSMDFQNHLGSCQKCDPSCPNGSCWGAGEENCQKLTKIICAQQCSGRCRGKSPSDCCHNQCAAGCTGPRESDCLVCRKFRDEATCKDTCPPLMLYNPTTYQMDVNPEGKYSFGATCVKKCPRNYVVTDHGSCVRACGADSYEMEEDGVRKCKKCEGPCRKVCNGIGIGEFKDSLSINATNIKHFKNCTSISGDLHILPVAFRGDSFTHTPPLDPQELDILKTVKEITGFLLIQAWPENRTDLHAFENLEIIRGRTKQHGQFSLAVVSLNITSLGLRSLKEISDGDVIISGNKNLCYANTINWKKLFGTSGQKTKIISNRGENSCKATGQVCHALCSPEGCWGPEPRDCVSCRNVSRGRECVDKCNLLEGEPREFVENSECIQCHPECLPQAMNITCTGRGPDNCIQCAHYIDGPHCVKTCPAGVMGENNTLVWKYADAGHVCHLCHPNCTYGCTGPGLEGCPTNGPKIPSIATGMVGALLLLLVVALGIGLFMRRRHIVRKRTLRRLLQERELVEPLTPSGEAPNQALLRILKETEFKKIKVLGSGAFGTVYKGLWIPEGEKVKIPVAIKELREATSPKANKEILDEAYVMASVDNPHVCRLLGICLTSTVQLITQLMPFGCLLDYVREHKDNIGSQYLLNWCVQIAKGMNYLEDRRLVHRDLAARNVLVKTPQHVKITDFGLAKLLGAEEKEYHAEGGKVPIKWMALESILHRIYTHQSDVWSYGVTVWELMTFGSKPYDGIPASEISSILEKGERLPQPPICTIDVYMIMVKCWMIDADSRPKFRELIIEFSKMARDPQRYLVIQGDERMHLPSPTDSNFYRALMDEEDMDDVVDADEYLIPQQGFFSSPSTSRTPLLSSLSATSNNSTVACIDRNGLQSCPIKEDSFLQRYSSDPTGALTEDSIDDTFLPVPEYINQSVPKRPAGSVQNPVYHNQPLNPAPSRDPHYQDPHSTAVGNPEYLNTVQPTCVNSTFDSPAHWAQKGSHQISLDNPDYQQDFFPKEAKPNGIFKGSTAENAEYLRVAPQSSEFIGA
Macrophage colony-stimulating factor 1 receptor, sequence (P07333 whole entry, the tested form may be a part): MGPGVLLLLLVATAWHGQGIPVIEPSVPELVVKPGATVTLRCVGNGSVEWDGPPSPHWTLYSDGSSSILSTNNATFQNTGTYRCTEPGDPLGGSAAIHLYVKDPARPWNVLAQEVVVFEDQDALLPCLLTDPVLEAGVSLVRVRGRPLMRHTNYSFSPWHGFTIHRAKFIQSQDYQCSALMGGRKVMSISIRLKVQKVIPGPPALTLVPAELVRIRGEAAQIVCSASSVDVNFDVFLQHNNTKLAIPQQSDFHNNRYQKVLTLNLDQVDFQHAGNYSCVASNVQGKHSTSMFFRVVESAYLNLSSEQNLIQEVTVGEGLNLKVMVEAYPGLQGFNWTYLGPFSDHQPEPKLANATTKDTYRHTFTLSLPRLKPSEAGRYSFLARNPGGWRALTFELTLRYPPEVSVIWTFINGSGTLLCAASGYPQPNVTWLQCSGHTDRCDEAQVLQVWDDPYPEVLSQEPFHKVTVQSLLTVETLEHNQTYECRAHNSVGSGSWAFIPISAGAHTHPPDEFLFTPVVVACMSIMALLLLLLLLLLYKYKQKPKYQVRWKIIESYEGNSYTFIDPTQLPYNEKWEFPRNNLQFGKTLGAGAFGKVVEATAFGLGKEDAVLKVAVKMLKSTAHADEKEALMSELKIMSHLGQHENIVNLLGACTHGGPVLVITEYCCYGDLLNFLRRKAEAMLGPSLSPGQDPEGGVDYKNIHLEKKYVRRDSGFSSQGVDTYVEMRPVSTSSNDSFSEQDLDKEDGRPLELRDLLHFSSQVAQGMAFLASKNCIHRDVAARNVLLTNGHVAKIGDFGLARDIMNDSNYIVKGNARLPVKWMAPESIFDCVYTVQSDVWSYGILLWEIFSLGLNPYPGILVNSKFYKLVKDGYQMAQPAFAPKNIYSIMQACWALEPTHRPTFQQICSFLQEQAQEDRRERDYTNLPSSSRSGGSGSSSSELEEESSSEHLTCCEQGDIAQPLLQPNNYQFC
Fibroblast growth factor receptor 3, sequence (P22607 whole entry, the tested form may be a part): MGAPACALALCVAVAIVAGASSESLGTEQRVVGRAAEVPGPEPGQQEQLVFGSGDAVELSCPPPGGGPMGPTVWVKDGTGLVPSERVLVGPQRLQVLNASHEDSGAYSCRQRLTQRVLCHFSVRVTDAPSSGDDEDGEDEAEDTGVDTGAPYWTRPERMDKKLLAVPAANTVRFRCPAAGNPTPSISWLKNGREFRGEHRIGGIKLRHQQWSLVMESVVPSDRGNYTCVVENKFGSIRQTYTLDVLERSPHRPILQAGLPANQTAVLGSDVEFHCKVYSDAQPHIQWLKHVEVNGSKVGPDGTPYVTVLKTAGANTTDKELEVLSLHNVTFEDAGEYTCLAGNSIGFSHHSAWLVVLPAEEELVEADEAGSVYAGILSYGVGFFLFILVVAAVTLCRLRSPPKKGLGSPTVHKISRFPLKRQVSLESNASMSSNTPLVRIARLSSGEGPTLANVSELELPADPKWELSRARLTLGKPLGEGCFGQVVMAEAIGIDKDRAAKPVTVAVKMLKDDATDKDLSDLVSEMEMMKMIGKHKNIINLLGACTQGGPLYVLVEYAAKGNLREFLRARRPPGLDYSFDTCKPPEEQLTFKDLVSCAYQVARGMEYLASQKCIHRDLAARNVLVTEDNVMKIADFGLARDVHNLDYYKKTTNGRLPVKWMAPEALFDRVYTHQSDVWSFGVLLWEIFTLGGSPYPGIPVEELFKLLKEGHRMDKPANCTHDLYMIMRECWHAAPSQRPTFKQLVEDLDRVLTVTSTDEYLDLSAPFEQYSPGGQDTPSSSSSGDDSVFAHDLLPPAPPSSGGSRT
Tyrosine-protein kinase Lyn (Homo sapiens), sequence (P07948 2-512 limits assumed): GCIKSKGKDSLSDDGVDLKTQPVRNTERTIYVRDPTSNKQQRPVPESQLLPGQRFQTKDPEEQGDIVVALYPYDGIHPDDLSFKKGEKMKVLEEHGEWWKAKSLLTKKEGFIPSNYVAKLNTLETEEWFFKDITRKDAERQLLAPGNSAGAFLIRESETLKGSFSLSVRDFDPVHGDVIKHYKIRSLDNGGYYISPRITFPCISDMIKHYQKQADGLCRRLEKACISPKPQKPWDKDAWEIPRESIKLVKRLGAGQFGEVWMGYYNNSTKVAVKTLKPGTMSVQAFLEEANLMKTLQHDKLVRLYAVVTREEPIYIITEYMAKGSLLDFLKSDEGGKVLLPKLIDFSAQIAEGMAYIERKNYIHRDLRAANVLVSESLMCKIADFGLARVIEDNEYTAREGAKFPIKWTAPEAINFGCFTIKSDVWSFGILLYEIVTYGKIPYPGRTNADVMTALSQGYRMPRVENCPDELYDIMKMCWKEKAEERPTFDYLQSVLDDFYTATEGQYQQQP

Which results are given for CCC(=O)N1CC[C@H](N2C(=O)N(c3cc(OC)ccc3Cl)Cc3cnc(Nc4ccc(N5CCN(C6COC6)CC5)c(C)c4)nc32)C1?
IC50 [1]: 360 nM; Cmax [2]: 2520 ng/mL; half-life [3]: 1.08 h; IC50 [4]: 37 nM; inhibition [5]: > 90%; Ratio IC50 (Homo sapiens [6]): 10 to 35; inhibition at 0.625 µM (RAW264.7): 44.5%; IC50 [7]: 40.2 nM; AUC (Rattus norvegicus): 6462 ng·h/mL; IC50 [8]: 3 nM; Ratio IC50 (Homo sapiens [9]): 10 to 35; inhibition [10]: Dose-dependent effect

Reference: ChEMBL document CHEMBL4033795, “Design, Synthesis, and Structure-Activity Relationship Study of 2-Oxo-3,4-dihydropyrimido[4,5- d]pyrimidines as New Colony Stimulating Factor 1 Receptor (CSF1R) Kinase Inhibitors” (J Med Chem, 2018)
